Experimental data taken from ChEMBL document CHEMBL1154871, “Synthesis of new spiroindolinones incorporating a benzothiazole moiety as antioxidant agents” (Eur J Med Chem, 2010).
Each block holds one compound with its values, some of them ahead of it.

What was measured:
Format in all cases: functional
[1] = Antioxidant activity assessed as inhibition of Fe(3+)/ascorbate-induced lipid peroxidation in liposomes after 1 hr by TBARS assay
Procedure, shortened: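 Lecithin liposomes were sonicated in 10 mmol/L phosphate buffer, pH 7.4. Final mix: 3.08 mg liposome/mL, 123.2 µmol FeCl3, 123.2 µmol ascorbic acid, test compound 0.025–0.4 mM. Incubated 1 h at 37 °C. MDA measured by TBA reaction; n-butanol layer read at 532 nm against a lecithin-free blank. EC50 is the concentration reducing TBARS to 50% of control.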

[2] = Antioxidant activity assessed as trolox equivalent of ABTS free radical scavenging activity after 6 mins by […]
Procedure, shortened: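 ABTS radical cation solution was added to compounds (0.2–6.25 mM). Decrease in absorbance at 734 nm was read exactly 6 min after mixing, with ethanol blanks. A Trolox standard curve (final 0–20 µM in ethanol) gives TEAC, the mM Trolox equivalent to 1 mM compound. Run in triplicate.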

[3] = tested on: Radical scavenging activity; test: Antioxidant activity assessed as DPPH radical scavenging activity after 30 mins by spectrophotometry
Procedure, shortened: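 Test compounds (0.2–6.25 mM) dissolved in DMSO, added to 6×10^-5 M methanolic DPPH. Mixture held 30 min at room temperature in the dark, then absorbance read at 517 nm against methanol. Scavenging % = [1 − A_sample/A_control] × 100, with a negative control lacking sample. Triplicates averaged; EC50 taken from dose–response.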

[4] = Antioxidant activity assessed as reduction of […]/ferricyanide complex after 20 mins by spectrophotometry
Procedure, shortened: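 Compounds (1.6–6.25 mM) mixed with 0.2 M phosphate buffer, pH 6.6, and 1% potassium ferricyanide, 20 min at 50 °C. Stopped with 1% TCA and centrifuged at 2790 g for 10 min. Supernatant plus water and 0.1% FeCl3 read at 700 nm. EC50 is the concentration giving absorbance 0.5. Mean ± SD of triplicates.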

SF-539 = test: Growth inhibition in human SF539 cells assessed as viable cells at 10 uM after 48 hrs by sulforhodamine B assay; conditions: SF-539, 48 h, read-out: Activity
SNB-75 = test: Growth inhibition in human SNB75 cells assessed as viable cells at 10 uM after 48 hrs by sulforhodamine B assay; conditions: SNB-75, 48 h, read-out: Activity
SNB-19 = test: Growth inhibition in human SNB19 cells assessed as viable cells at 10 uM after 48 hrs by sulforhodamine B assay; conditions: SNB-19, 48 h, read-out: Activity
U-251 = test: Growth inhibition in human U251 cells assessed as viable cells at 10 uM after 48 hrs by sulforhodamine B assay; conditions: U-251, 48 h, read-out: Activity
Procedure, shortened: (§1)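 NCI 60-line screen, single dose 10^-5 M, 48 h continuous exposure. Cells grown in RPMI 1640 with 5% FBS and 2 mM L-glutamine, plated at 5000–40,000 cells/well and preincubated 24 h at 37 °C, 5% CO2. Drug stocks in DMSO. Endpoint: TCA fixation, SRB staining, absorbance at 515 nm. Growth % relative to untreated controls and time-zero plates.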

SF-268 = test: Growth inhibition in human SF268 cells assessed as viable cells at 10 uM after 48 hrs by sulforhodamine B assay; conditions: SF-268, 48 h, read-out: Activity
UO-31 = test: Growth inhibition in human UO31 cells assessed as viable cells at 10 uM after 48 hrs by sulforhodamine B assay; conditions: UO-31, 48 h, read-out: Activity; procedure, shortened: as §1
NCI/ADR-RES = test: Growth inhibition in human NCI/ADR-RES cells assessed as viable cells at 10 uM after 48 hrs by sulforhodamine B assay; conditions: read-out: Activity; procedure, shortened: as §1
SF-295 = test: Growth inhibition in human SF295 cells assessed as viable cells at 10 uM after 48 hrs by sulforhodamine B assay; conditions: SF-295, 48 h, read-out: Activity
UACC-62 = test: Growth inhibition in human UACC62 cells assessed as viable cells at 10 uM after 48 hrs by sulforhodamine B assay; conditions: UACC-62, 48 h, read-out: Activity
PC-3 = test: Growth inhibition in human PC3 cells assessed as viable cells at 10 uM after 48 hrs by sulforhodamine B assay; conditions: PC-3, 48 h, read-out: Activity; procedure, shortened: as §1
ACHN = test: Growth inhibition in human ACHN cells assessed as viable cells at 10 uM after 48 hrs by sulforhodamine B assay; conditions: read-out: Activity; procedure, shortened: as §1
SK-OV-3 = test: Growth inhibition in human SKOV3 cells assessed as viable cells at 10 uM after 48 hrs by sulforhodamine B assay; conditions: SK-OV-3, 48 h, read-out: Activity; procedure, shortened: as §1
T47D = test: Growth inhibition in human T47D cells assessed as viable cells at 10 uM after 48 hrs by sulforhodamine B assay; conditions: read-out: Activity
MDA-MB-231 = test: Growth inhibition in human MDA-MB-231/ATCC cells assessed as viable cells at 10 uM after 48 hrs by sulforhodamine B assay; conditions: MDA-MB-231, 48 h, read-out: Activity; procedure, shortened: as §1
IGROV-1 = test: Growth inhibition in human IGROV1 cells assessed as viable cells at 10 uM after 48 hrs by sulforhodamine B assay; conditions: IGROV-1, 48 h, read-out: Activity
LOX IMVI = test: Growth inhibition in human LOXIMVI cells assessed as viable cells at 10 uM after 48 hrs by sulforhodamine B assay; conditions: read-out: Activity
OVCAR-8 = test: Growth inhibition in human OVCAR8 cells assessed as viable cells at 10 uM after 48 hrs by sulforhodamine B assay; conditions: OVCAR-8, 48 h, read-out: Activity
M14 = test: Growth inhibition in human M14 cells assessed as viable cells at 10 uM after 48 hrs by sulforhodamine B assay; conditions: M14, 48 h, read-out: Activity; procedure, shortened: as §1
SK-MEL-2 = test: Growth inhibition in human SK-MEL-2 cells assessed as viable cells at 10 uM after 48 hrs by sulforhodamine B assay; conditions: SK-MEL-2, 48 h, read-out: Activity
OVCAR-4 = test: Growth inhibition in human OVCAR4 cells assessed as viable cells at 10 uM after 48 hrs by sulforhodamine B assay; conditions: OVCAR-4, 48 h, read-out: Activity
OVCAR-5 = test: Growth inhibition in human OVCAR5 cells assessed as viable cells at 10 uM after 48 hrs by sulforhodamine B assay; conditions: OVCAR-5, 48 h, read-out: Activity
DU-145 = test: Growth inhibition in human DU145 cells assessed as viable cells at 10 uM after 48 hrs by sulforhodamine B assay; conditions: DU-145, 48 h, read-out: Activity; procedure, shortened: as §1
SK-MEL-5 = test: Growth inhibition in human SK-MEL-5 cells assessed as viable cells at 10 uM after 48 hrs by sulforhodamine B assay; conditions: SK-MEL-5, 48 h, read-out: Activity
SN12C = test: Growth inhibition in human SN12C cells assessed as viable cells at 10 uM after 48 hrs by sulforhodamine B assay; conditions: read-out: Activity; procedure, shortened: as §1
MCF7 = test: Growth inhibition in human MCF7 cells assessed as viable cells at 10 uM after 48 hrs by sulforhodamine B assay; conditions: MCF7, 48 h, read-out: Activity; procedure, shortened: as §1
MDA-MB-435 = test: Growth inhibition in human MDA-MB-435 cells assessed as viable cells at 10 uM after 48 hrs by sulforhodamine B assay; conditions: MDA-MB-435, 48 h, read-out: Activity
CAKI-1 = test: Growth inhibition in human Caki1 cells assessed as viable cells at 10 uM after 48 hrs by sulforhodamine B assay; conditions: CAKI-1, 48 h, read-out: Activity; procedure, shortened: as §1
786-0 = test: Growth inhibition in human 786-0 cells assessed as viable cells at 10 uM after 48 hrs by sulforhodamine B assay; conditions: 786-0, 48 h, read-out: Activity; procedure, shortened: as §1
TK-10 = test: Growth inhibition in human TK10 cells assessed as viable cells at 10 uM after 48 hrs by sulforhodamine B assay; conditions: TK-10, 48 h, read-out: Activity; procedure, shortened: as §1
MDA-MB-468 = test: Growth inhibition in human MDA-MB-468 cells assessed as viable cells at 10 uM after 48 hrs by sulforhodamine B assay; conditions: MDA-MB-468, 48 h, read-out: Activity; procedure, shortened: as §1
[5] = Growth inhibition in human Hs 578T cells assessed as viable cells at 10 uM after 48 hrs by sulforhodamine B assay; conditions: read-out: Activity; procedure, shortened: as §1
A498 = test: Growth inhibition in human A498 cells assessed as viable cells at 10 uM after 48 hrs by sulforhodamine B assay; conditions: A498, 48 h, read-out: Activity; procedure, shortened: as §1
UACC-257 = test: Growth inhibition in human UACC257 cells assessed as viable cells at 10 uM after 48 hrs by sulforhodamine B assay; conditions: UACC-257, 48 h, read-out: Activity
SK-MEL-28 = test: Growth inhibition in human SK-MEL-28 cells assessed as viable cells at 10 uM after 48 hrs by sulforhodamine B assay; conditions: SK-MEL-28, 48 h, read-out: Activity; procedure, shortened: as §1
OVCAR-3 = test: Growth inhibition in human OVCAR-3 cells assessed as viable cells at 10 uM after 48 hrs by sulforhodamine B assay; conditions: OVCAR-3, 48 h, read-out: Activity
BT-549 = test: Growth inhibition in human BT549 cells assessed as viable cells at 10 uM after 48 hrs by sulforhodamine B assay; conditions: BT-549, 48 h, read-out: Activity; procedure, shortened: as §1
Malme-3M = test: Growth inhibition in human MALME-3M cells assessed as viable cells at 10 uM after 48 hrs by sulforhodamine B assay; conditions: read-out: Activity

SMILES: O=C1Nc2ccc(Cl)cc2C12Nc1ccccc1S2 (configuration not stated)
viability at 10 µM (SF-539): 97.4%
viability at 10 µM (SNB-75): 55.8%
EC50 [1]: 49 µM
viability at 10 µM (SNB-19): 107%
viability at 10 µM (U-251): 98.5%
EC50 [2]: 1030 µM
EC50 [3]: 1780 µM
EC50 [4]: 510 µM
viability at 10 µM (SF-268): 83.2%

SMILES: CN1C(=O)C2(Nc3ccccc3S2)c2cc(OC(F)(F)F)ccc21 (configuration not stated)
viability at 10 µM (UO-31): 58.3%
viability at 10 µM (NCI/ADR-RES): 100%
viability at 10 µM (SF-295): 102%
viability at 10 µM (UACC-62): 80.4%
viability at 10 µM (PC-3): 84.6%
viability at 10 µM (ACHN): 80.9%
viability at 10 µM (SF-539): 116%
viability at 10 µM (SK-OV-3): 102%
viability at 10 µM (T47D): 60%
viability at 10 µM (MDA-MB-231): 96.2%
viability at 10 µM (IGROV-1): 86.2%
viability at 10 µM (LOX IMVI): 98.6%
viability at 10 µM (OVCAR-8): 99.1%
viability at 10 µM (SNB-75): 55.3%
viability at 10 µM (M14): 102%
viability at 10 µM (SK-MEL-2): 101%
viability at 10 µM (OVCAR-4): 73.4%
EC50 [1]: 84 µM
viability at 10 µM (OVCAR-5): 121%
viability at 10 µM (DU-145): 107%
viability at 10 µM (SK-MEL-5): 99.7%
viability at 10 µM (SNB-19): 92.4%
viability at 10 µM (SN12C): 105%
viability at 10 µM (U-251): 88.4%
viability at 10 µM (MCF7): 82.8%
viability at 10 µM (MDA-MB-435): 100%
viability at 10 µM (CAKI-1): 96.8%
viability at 10 µM (786-0): 108%
viability at 10 µM (TK-10): 105%
viability at 10 µM (MDA-MB-468): 112%
viability at 10 µM [5]: 92.4%
viability at 10 µM (A498): 108%
EC50 [2]: 1370 µM
EC50 [3]: 1620 µM
viability at 10 µM (UACC-257): 102%
EC50 [4]: 4940 µM
viability at 10 µM (SF-268): 97.7%
viability at 10 µM (SK-MEL-28): 103%
viability at 10 µM (OVCAR-3): 103%
viability at 10 µM (BT-549): 108%
viability at 10 µM (Malme-3M): 98.5%

Further compounds by falling EC50 [1], results first:

EC50 [1]: 87 µM
EC50 [2]: 1630 µM
EC50 [3]: 1300 µM
EC50 [4]: 800 µM
SMILES: O=C1Nc2ccc([N+](=O)[O-])cc2C12Nc1ccccc1S2 (configuration not stated)

EC50 [1]: 41 µM
EC50 [2]: 1020 µM
EC50 [3]: 1300 µM
EC50 [4]: 1360 µM
SMILES: Cc1ccc2c(c1)C1(Nc3ccccc3S1)C(=O)N2 (configuration not stated)

EC50 [1]: 34 µM
EC50 [2]: 980 µM
EC50 [3]: 980 µM
EC50 [4]: 700 µM
SMILES: Cc1ccc2c(c1)C1(Nc3ccccc3S1)C(=O)N2C (configuration not stated)
